≈ marks a conversion by molar mass, not a printed value. Calls of active or inactive are those of the source. The rule behind the calls is not given here.

Assay type in all cases: functional
For one assay, the system named is Klebsiella pneumoniae. Description: Antibacterial activity against Klebsiella pneumoniae A-''AD'' after 16 to 20 hrs. The method, boiled down:
(§1)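 Broth microdilution MIC. Bacteria grown in brain heart infusion (BHI) broth at 37° for 24 h, then subcultured into fresh BHI for 8 h. Cultures diluted in 0.9% NaCl to McFarland 0.5 (ca. 10^8 cfu/ml), then diluted 20-fold in BHI. Two-fold antibiotic dilution series; 50 μl drug plus 50 μl culture per well. Incubated at 37° for 16–20 h.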

The next assay has as its system Escherichia coli. The assay is described as follows: Antibacterial activity against Escherichia coli ATCC 10536 after 16 to 20 hrs. The gist of the method: as §1
Another assay deals with Bacillus subtilis. The assay is described as follows: Antibacterial activity against Bacillus subtilis ATCC 6633 after 16 to 20 hrs. The gist of the method: as §1
The test system of a further assay is Proteus vulgaris. The assay is described as follows: Antibacterial activity against Proteus vulgaris after 16 to 20 hrs. The method, boiled down:
as §1

Another assay has as its system Serratia marcescens. Description: Antibacterial activity against Serratia marcescens ATCC 13880 after 16 to 20 hrs. The method, boiled down:
as §1

A further assay relates to Enterococcus faecalis. Description: Antibacterial activity against Streptococcus faecalis ATCC 29212 after 16 to 20 hrs. The gist of the method:
as §1

The next assay relates to Micrococcus luteus. The assay is described as follows: Antibacterial activity against Micrococcus luteus ATCC 4698 after 16 to 20 hrs. The gist of the method: as §1

Turning to `COc1c(C)c(O)c2c(c1O)[C@@H](CO)N1[C@H]3[C@@H]4[C@@H](C[C@H]([C@H]1O)N4C)[C@@H]1OCCN1[C@@H]23`, the outcome with Klebsiella pneumoniae, in the assay on Escherichia coli, in the assay on Bacillus subtilis, in the assay with Proteus vulgaris, in the assay with Serratia marcescens and in the assay with Enterococcus faecalis was Active. The outcome in the assay with Micrococcus luteus was Active.

On to `COC1=C(C)C(=O)C2=C(C1=O)[C@@H](CO)N1[C@H]3[C@H]4N[C@H](C[C@H]4[C@@H]4OCCN4[C@@H]23)[C@H]1C#N` [CYANOCYCLINE B], for which the MIC in the assay on Klebsiella pneumoniae was found to be 0.031 µg/mL (≈ 0.0752 µM); against Escherichia coli, 0.25 µg/mL (≈ 0.606 µM); against Bacillus subtilis, 0.016 µg/mL (≈ 0.0388 µM); against Proteus vulgaris it was 1 µg/mL (≈ 2.42 µM); against Serratia marcescens, 0.5 µg/mL (≈ 1.21 µM); with Enterococcus faecalis, 0.25 µg/mL (≈ 0.606 µM). In the assay on Micrococcus luteus, this compound returned an MIC of 0.063 µg/mL (≈ 0.153 µM).

Take `COc1c(C)c(OC)c2c(c1OC)[C@@H](CO)N1[C@H]3[C@@H]4[C@@H](C[C@H]([C@H]1C#N)N4C)[C@@H]1OCCN1[C@@H]23`: the result in the assay with Klebsiella pneumoniae, in the assay with Escherichia coli, with Bacillus subtilis, with Proteus vulgaris, in the assay with Serratia marcescens and in the assay with Enterococcus faecalis was inactive. Also, in the assay with Micrococcus luteus, the outcome was inactive.

With `COC1=C(C)C(=O)C2=C(C1=O)[C@@H](CO)N1[C@H]3[C@H]4N[C@H](C[C@H]4[C@@H]4OCCN4[C@@H]23)[C@@H]1O`, the outcome in the assay on Klebsiella pneumoniae, with Escherichia coli, with Bacillus subtilis, in the assay with Proteus vulgaris, in the assay with Serratia marcescens and in the assay on Enterococcus faecalis was Active. For the same compound, in the assay on Micrococcus luteus, the outcome was Active.

Consider `COC1=C(C)C(=O)C2=C(C1=O)[C@@H](CO)N1[C@H]3[C@H]4[C@@H](C[C@H]([C@H]1C#N)N4C)[C@@H]1OCCN1[C@@H]23` [CYANOCYCLINE A], for which the minimum inhibitory concentration (MIC) is 0.125 µg/mL (≈ 0.293 µM) against Klebsiella pneumoniae; 0.125 µg/mL (≈ 0.293 µM) against Escherichia coli; 0.031 µg/mL (≈ 0.0727 µM) against Bacillus subtilis; 0.25 µg/mL (≈ 0.586 µM) with Proteus vulgaris; 0.5 µg/mL (≈ 1.17 µM) with Serratia marcescens; 0.25 µg/mL (≈ 0.586 µM) against Enterococcus faecalis. In addition, the minimal inhibitory concentration (MIC) against Micrococcus luteus worked out at 0.031 µg/mL (≈ 0.0727 µM).

For `COC1=C(C)C(=O)C2=C(C1=O)[C@@H](CO)N1[C@H]3[C@@H]4[C@@H](C[C@H]([C@H]1C#N)N4C)[C@H](C#N)N(CCO)[C@@H]23` [CYANOCYCLINE D], the minimum inhibitory concentration (MIC) in the assay on Klebsiella pneumoniae came out at 0.125 µg/mL (≈ 0.276 µM); against Escherichia coli, 0.5 µg/mL (≈ 1.1 µM); with Bacillus subtilis it was 0.061 µg/mL (≈ 0.135 µM); in the assay on Proteus vulgaris, 0.5 µg/mL (≈ 1.1 µM); against Serratia marcescens, 0.25 µg/mL (≈ 0.551 µM); in the assay with Enterococcus faecalis it was 0.25 µg/mL (≈ 0.551 µM). This compound had a minimum inhibitory concentration (MIC) with Micrococcus luteus of 0.125 µg/mL (≈ 0.276 µM).

In the case of `COc1c(C)c(O)c2c(c1O)[C@@H](CO)N1[C@H]3[C@@H]4[C@@H](C[C@H]([C@H]1C#N)N4C)[C@@H]1OCCN1[C@@H]23`, the outcome in the assay with Klebsiella pneumoniae, in the assay with Escherichia coli, in the assay with Bacillus subtilis, with Proteus vulgaris, in the assay with Serratia marcescens and in the assay with Enterococcus faecalis was Active. Besides, the result in the assay on Micrococcus luteus was Active.

In general, MIC refers to the lowest concentration that inhibits growth of the organism. Higher therefore signals a less susceptible organism.
